Results from ChEMBL document CHEMBL4184148 (Bioorg Med Chem Lett, 2017).

Tests used:
[1] = molecular target: Serine/threonine-protein kinase PLK4 (Homo sapiens, UniProt O00444); assay: Inhibition of GST-tagged human PLK4 (1 to 836 residues) by Lanthascreen binding assay
[2] = test system: Tyrosine-protein kinase ABL1 (Homo sapiens), P00519 [F317I]; assay: Binding affinity to human phosphorylated ABL1 F317I mutant (S229 to K512 residues) expressed in HEK293 cells at 1 uM by Kinomescan method relative to control; type: cell-based
[3] = molecular target: Activin receptor type-2A (Homo sapiens) (UniProt P27037); assay: Binding affinity to wild-type human ACVR2A (V171 to T499 residues) expressed in Escherichia coli BL21 at 1 uM by Kinomescan method relative to control
[4] = molecular target: 5'-AMP-activated protein kinase catalytic subunit alpha-2 (Homo sapiens) (UniProt P54646); assay: Binding affinity to wild-type human partial length AMPK alpha2 (M1 to E306 residues) expressed in Escherichia coli BL21 at 1 uM by Kinomescan method relative to control
Outline: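 Kinome-wide competition binding panel run by an outside provider, with each compound tested at a single concentration. Activity is read against the kinase panel.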

[5] = molecular target: Dual specificity protein kinase CLK4 (Homo sapiens) (UniProt Q9HAZ1); assay: Binding affinity to wild-type human partial length CLK4 (R135 to K481 residues) expressed in Escherichia coli BL21 at 1 uM by Kinomescan method relative to control
[6] = molecular target: Epidermal growth factor receptor (Homo sapiens) (UniProt P00533); assay: Binding affinity to wild-type human partial length EGFR (R669 to V1011 residues) expressed in Escherichia coli BL21 at 1 uM by Kinomescan method relative to control
[7] = test system: Epidermal growth factor receptor (Homo sapiens), P00533 [L858R]; assay: Binding affinity to human partial length EGFR L858R mutant (R669 to V1011 residues) expressed in Escherichia coli BL21 at 1 uM by Kinomescan method relative to control
[8] = molecular target: Ephrin type-B receptor 4 (Homo sapiens) (UniProt P54760); assay: Binding affinity to wild-type human partial length EPHB4 (H585 to G892 residues) expressed in Escherichia coli BL21 at 1 uM by Kinomescan method relative to control
[9] = molecular target: Receptor tyrosine-protein kinase erbB-2 (Homo sapiens) (UniProt P04626); assay: Binding affinity to wild-type human partial length ERBB2 (K646 to V1225 residues) expressed in HEK293 cells at 1 uM by Kinomescan method relative to control; type: cell-based
[10] = molecular target: Receptor tyrosine-protein kinase erbB-4 (Homo sapiens) (UniProt Q15303); assay: Binding affinity to wild-type human partial length ERBB4 (L690 to K994 residues) expressed in Escherichia coli BL21 at 1 uM by Kinomescan method relative to control
[11] = molecular target: Vascular endothelial growth factor receptor 1 (Homo sapiens) (UniProt P17948); assay: Binding affinity to wild-type human partial length FLT1 (R781 to F1239 residues) expressed in Escherichia coli BL21 at 1 uM by Kinomescan method relative to control
[12] = test system: Receptor-type tyrosine-protein kinase FLT3 (Homo sapiens), P36888 [D835H]; assay: Binding affinity to human partial length FLT3 D835H mutant (V592 to Y969 residues) expressed in Escherichia coli BL21 at 1 uM by Kinomescan method relative to control
[13] = test system: Receptor-type tyrosine-protein kinase FLT3 (Homo sapiens), P36888 [D835V]; assay: Binding affinity to human partial length FLT3 D835V mutant (V592 to Y969 residues) expressed in Escherichia coli BL21 at 1 uM by Kinomescan method relative to control
[14] = molecular target: Tyrosine-protein kinase Fyn (Homo sapiens) (UniProt P06241); assay: Binding affinity to wild-type human partial length FYN (T243 to L534 residues) expressed in Escherichia coli BL21 at 1 uM by Kinomescan method relative to control
[15] = molecular target: Tyrosine-protein kinase Lck (Homo sapiens) (UniProt P06239); assay: Binding affinity to wild-type human partial length LCK (R207 to P509 residues) expressed in Escherichia coli BL21 at 1 uM by Kinomescan method relative to control
[16] = molecular target: MAP kinase-activated protein kinase 2 (Homo sapiens) (UniProt P49137); assay: Binding affinity to wild-type human partial length MAPKAPK2 (V48 to D345 residues) expressed in Escherichia coli BL21 at 1 uM by Kinomescan method relative to control
[17] = molecular target: MAP/microtubule affinity-regulating kinase 3 (Homo sapiens) (UniProt P27448); assay: Binding affinity to wild-type human full length MARK3 (M1 to L729 residues) expressed in Escherichia coli BL21 at 1 uM by Kinomescan method relative to control
Outline: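 Run as one kinome-wide competition binding panel with each compound at a single fixed concentration. Results were plotted as a kinome-wide selectivity map.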

[18] = molecular target: MAP/microtubule affinity-regulating kinase 4 (Homo sapiens) (UniProt Q96L34); assay: Binding affinity to wild-type human partial length MARK4 (K29 to G340 residues) expressed in Escherichia coli BL21 at 1 uM by Kinomescan method relative to control
[19] = molecular target: Serine/threonine-protein kinase pim-1 (Homo sapiens) (UniProt P11309); assay: Binding affinity to wild-type human partial length PIM1 (A15 to K313 residues) expressed in Escherichia coli BL21 at 1 uM by Kinomescan method relative to control
[20] = molecular target: Serine/threonine-protein kinase D3 (Homo sapiens) (UniProt O94806); assay: Binding affinity to wild-type human partial length PRKD3 (S543 to E863 residues) expressed in Escherichia coli BL21 at 1 uM by Kinomescan method relative to control
[21] = molecular target: cGMP-dependent protein kinase 1 (Homo sapiens) (UniProt Q13976); assay: Binding affinity to wild-type human partial length PRKG1 (L339 to F686 residues) expressed in Escherichia coli BL21 at 1 uM by Kinomescan method relative to control
[22] = molecular target: Serine/threonine-protein kinase 16 (Homo sapiens) (UniProt O75716); assay: Binding affinity to wild-type human partial length STK16 (G11 to I305 residues) expressed in Escherichia coli BL21 at 1 uM by Kinomescan method relative to control
[23] = molecular target: Serine/threonine-protein kinase TAO2 (Homo sapiens) (UniProt Q9UL54); assay: Binding affinity to wild-type human partial length TAOK2 (M1 to A320 residues) expressed in HEK293 cells at 1 uM by Kinomescan method relative to control; type: cell-based
[24] = molecular target: Tyrosine-protein kinase TXK (Homo sapiens) (UniProt P42681); assay: Binding affinity to wild-type human partial length TXK (L238 to W527 residues) expressed in Escherichia coli BL21 at 1 uM by Kinomescan method relative to control
[25] = molecular target: Mitogen-activated protein kinase kinase kinase 20 (Homo sapiens) (UniProt Q9NYL2); assay: Binding affinity to wild-type human partial length ZAK (M1 to L331 residues) expressed in Escherichia coli BL21 at 1 uM by Kinomescan method relative to control

Compound | IC50 [1] [nM] | Activity [2] [%] | Activity [3] [%] | Activity [4] [%] | Activity [5] [%] | Activity [6] [%] | Activity [7] [%] | Activity [8] [%] | Activity [9] [%] | Activity [10] [%] | Activity [11] [%] | Activity [12] [%] | Activity [13] [%] | Activity [14] [%] | Activity [15] [%] | Activity [16] [%] | Activity [17] [%] | Activity [18] [%] | Activity [19] [%] | Activity [20] [%] | other results
CCC(=O)Nc1ccc(C(=O)Nc2ccc(Nc3ncc4c(n3)N(C)c3ccc(C)cc3C(=O)N4C)cc2)cc1 | 82 | 63 | 100 | 100 | 100 | 69 | 65 | 100 | 100 | 96 | 91 | 87 | 86 | 100 | 86 | 100 | 95 | 85 | 85 | 81 | Activity [21]: 100%; Activity [22]: 77%; Activity [23]: 100%; Activity [24]: 93%; Activity [25]: 85%
C=CC(=O)Nc1ccc(C(=O)Nc2ccc(Nc3ncc4c(n3)N(C)c3ccc(C)cc3C(=O)N4C)cc2)cc1 | 43.5 | 100 | 100 | 88 | 100 | 83 | 86 | 95 | 93 | 96 | 87 | 92 | 90 | 81 | 90 | 98 | 80 | 52 | 88 | 90 | Activity [21]: 100%; Activity [22]: 77%; Activity [23]: 83%; Activity [24]: 100%; Activity [25]: 100%
